PMC8643159 (Drug Design, Development and Therapy, 2021)
Where two headings read alike, the source gives them in different places. Each block holds one compound with its values, some of them ahead of it.

Key:
[1] = system: CYP3A4; settings: cited from earlier work
[2] = system: CYP2C8; settings: cited from earlier work
[3] = format: in vivo; settings: beagle dogs
[4] = Stability of ripretinib in beagle dog plasma under four conditions; format: in vitro ADME; settings: room temperature, autosampler, freeze-thaw, frozen storage; 2.5, 100, 750 ng/mL
Summary of the method: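 Dog plasma spiked with test compound at 2.5, 100 and 750 ng/mL, six replicates per level. Stability checked at room temperature, in frozen storage, through freeze-thaw, and as processed extracts in the autosampler. Samples taken with avapritinib IS through 1 mol/L NaOH and ethyl acetate extraction, dried under nitrogen, reconstituted in mobile phase; quantified by UPLC-MS/MS (C18, 0.1% formic acid/acetonitrile gradient).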

[5] = cited from earlier work
[6] = combined with itraconazole vs ripretinib alone
[7] = combined with voriconazole vs ripretinib alone
[8] = oral administration of 150 mg of ripretinib
[9] = single dose of ripretinib 150 mg, patients

Structure (SMILES): CCC(C)n1ncn(-c2ccc(N3CCN(c4ccc(OCC5COC(Cn6cncn6)(c6ccc(Cl)cc6Cl)O5)cc4)CC3)cc2)c1=O (centres unmarked) [Itraconazole]
inhibition of CYP3A4 [1]: strong inhibitor

Structure (SMILES): CCn1c(=O)c(-c2cc(NC(=O)Nc3ccccc3)c(F)cc2Br)cc2cnc(N)cc21 [DP-5439]
inhibition of CYP2C8 [2]: could inhibit

increase of AUC0→t of ripretinib [3, 6]: 36.35% | increase of Cmax of ripretinib [3, 6]: 38.35% | increase of AUC0→t of ripretinib [3, 7]: 25.52% | increase of Cmax of ripretinib [3, 7]: 27.44% | stability in plasma under four conditions [4]: good stability
Structure (SMILES): CCn1c(=O)c(-c2cc(NC(=O)Nc3ccccc3)c(F)cc2Br)cc2cnc(NC)cc21 [Ripretinib]
median time to reach Cmax [5, 8]: 4 h | time to reach a steady state [5, 8]: 14 days | mean AUC0-12h [5, 9]: 3773 ng·h/mL | mean AUC0-24h [5, 9]: 6634 ng·h/mL | mean Cmax [5, 9]: 502 ng/mL | inhibition of CYP2C8 [2]: could inhibit

Structure (SMILES): C[C@@H](c1ncncc1F)[C@](O)(Cn1cncn1)c1ccc(F)cc1F [voriconazole]
inhibition of CYP3A4 [1]: moderate inhibitor
